Sampled rows, rich in hits. Any-hit rate of the full collection: about 2.6%.
SMARCA2 activ: SMARCA2 (BRM) function activators, primary screen, cell-based, luminescence, high throughput. activation, % at 9.1 µM. actives 1% (n = 370,000). MG213 cells, MMTV-luciferase reporter, dexamethasone, overnight. AID 652017, 2013; in the data active = activation above about 7.8%;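 also: 0% = vehicle wells and 100% = reference activator wells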
ARFGAP1 inh: inhibitors of rat ARFGAP1 GAP activity, primary screen, biochemical, fluorescence polarization, GDP tracer | Arfgap1-stimulated ARF1 GTP hydrolysis, GDP FP detection | inhibition, % at 16.5 µM | actives 0.26% (n = 360,000);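 active = inhibition above a per-plate limit, mean inhibition of low control wells plus 3 SD, cut at about 25% in these data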;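 also: 0% = DMSO wells with enzyme and 100% = wells lacking Arfgap1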
Target sequence (Q62848 1-136 limits assumed): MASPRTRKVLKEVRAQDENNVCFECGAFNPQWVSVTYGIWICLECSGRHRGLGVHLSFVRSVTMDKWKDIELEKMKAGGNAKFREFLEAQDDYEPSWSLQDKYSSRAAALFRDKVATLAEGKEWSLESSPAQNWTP
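Assay system: Rat Arfgap1 GAP domain (His6, aa 1-136), purified enzyme | Buffer or medium: HEPES 25 mM pH 7.5, NaCl 150 mM, MgCl2, DTT | Schedule: GTP hydrolysis reaction 2 h at 25 °C | Signal: FP of antibody-bound GDP Alexa 633 tracer, ex 620/em 688 nm | Measure: Percent inhibition of Arfgap1-stimulated GTP hydrolysis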
ASAP1 GAP inh: inhibitors of human ASAP1 ArfGAP activity, primary screen, biochemical, fluorescence polarization. actives 0.19% (n = 360,000). AID 624377, 2012. inhibition, % at 16.5 µM. ASAP1-stimulated ARF1 GTP hydrolysis, GDP FP detection. Arf-GAP with SH3 domain, ANK repeat and PH domain-containing protein 1 (Homo sapiens), …; in the data active = inhibition above about 25%;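 also: 0% = vehicle with enzyme and substrate and 100% = no enzyme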
Target sequence (Q9ULH1 325-724 limits assumed): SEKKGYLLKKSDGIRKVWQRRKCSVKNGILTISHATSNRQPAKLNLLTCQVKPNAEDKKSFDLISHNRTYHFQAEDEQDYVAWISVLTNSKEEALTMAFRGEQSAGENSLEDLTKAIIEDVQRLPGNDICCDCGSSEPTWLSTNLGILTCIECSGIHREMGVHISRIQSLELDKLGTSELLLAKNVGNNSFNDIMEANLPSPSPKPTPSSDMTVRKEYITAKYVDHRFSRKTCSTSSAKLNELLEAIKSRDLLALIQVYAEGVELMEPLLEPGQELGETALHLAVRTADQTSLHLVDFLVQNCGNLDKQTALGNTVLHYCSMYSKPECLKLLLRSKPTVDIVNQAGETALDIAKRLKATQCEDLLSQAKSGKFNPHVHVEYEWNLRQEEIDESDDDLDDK
esBAF inh: Bmi1 luciferase reporter increase in mESCs, primary screen, esBAF inhibitor project, mouse ES cells, Bmi1 luciferase knock-in, single point; actives 2% (n = 350,000); 24 h; 100% = twice the neutral-well signal; reporter increase, % at 12.5 µM; AID 602393, 2012; in the data active = activation above about 40%;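 also: 0% = median of the plate's neutral control wells and 100% = double that signal; a rise in the Bmi1 reporter signal indicates esBAF inhibition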
Active calls of the source: *; . = not tested or not shown.

SMILES | SMARCA2 activ | ARFGAP1 inh | ASAP1 GAP inh | esBAF inh
COc1ccc2c(c1)Cc1sc(NC(=O)c3cccs3)nc1-2 | 0 | 10 | 2 | 83*
NC(=O)C1CCCN(C(=O)c2ccc(-c3cccc(Cl)c3Cl)o2)C1 (stereo not drawn) | 0 | -2 | -8 | 75*
C[C@H]1CN([C@@H](C)CO)C(=O)Cc2cc(NC(=O)Cn3cnnn3)ccc2O[C@@H]1CN(C)C(=O)Nc1cccc2ccccc12 | . | . | . | 1
CCOC(=O)c1ccc(NS(=O)(=O)N2CCCCCC2)cc1 | 0 | 5 | -1 | 47*
COC(=O)C1CCN(C(=O)C2CC(=O)N(c3ccc(C)c(Cl)c3)C2)CC1 (stereo not drawn) | -1 | -12 | 12 | 56*
O=C(NCC(=O)N1CCN(Cc2ccccc2)CC1)c1cccs1 | 5 | -5 | -5 | 49*
COCc1cc(C)nc2sc(C(=O)Nc3cccc(OC)c3)c(N)c12 | 6 | -1 | -7 | 67*
Cc1ccc(-n2ncc3c(NCc4cccnc4)ncnc32)c(C)c1 | -6 | -4 | -7 | .
C[C@@H]1CC2=C(C(=O)OC(C)(C)O2)[C@H](c2ccc(F)cc2)O1 | 5 | -6 | -8 | .
CN(C)C(=O)[C@H]1[C@H](CO)[C@H]2Cn3c(ccc(-c4cccc(F)c4)c3=O)[C@H]2N1C(=O)c1cnccn1 | . | . | . | -6
COc1cc(/C=C/c2ccc3cccc(O)c3n2)cc(OC)c1OC | -4 | -1 | -13 | 14
CO[C@H](CN(C)C(=O)Nc1ccc(C(F)(F)F)cc1)[C@H](C)CN(Cc1ccccc1Cl)[C@H](C)CO | . | . | . | -1
Cc1ccc2oc(C(=O)N(C)Cc3ccon3)c(C)c2c1 | 7 | -11 | 2 | 52*
CCN(CC)c1ccc(/C=C(\C#N)c2ccccn2)cc1 | . | . | . | -16
CCC(C)NC(=O)c1cc2cc3ccc(OC)cc3nc2o1 (stereo not drawn) | 2 | 3 | 12 | 55*
CC(=O)c1ccc(OCc2cc(C(=O)N3CCC[C@H]3CO)no2)cc1 | -2 | 11 | 1 | -2
CO[C@H]1CN(C)C(=O)c2cc(NC(=O)Nc3ccccc3F)ccc2OC[C@H](C)N(C(C)=O)C[C@@H]1C | . | . | . | 3
O=C(Nc1ccc2c(c1)oc1ccccc12)C1CC1 | 2 | 0 | 8 | 59*
Cc1ccc(S(=O)(=O)N2CCN(C(=O)c3ccc4ccccc4n3)CC2)c(C)c1 | 2 | -12 | -6 | 58*
c1ccc(-c2csc(N3CCOCC3)n2)cc1 | 3 | -2 | -9 | 60*
CC(=O)c1cccc(OCc2cc(C(=O)N(C)CCC3CCOCC3)no2)c1 | 1 | -7 | -8 | 52*
COc1ccc2cc(C(=O)OC(C)C)sc(=O)c2c1OC | 3 | -14 | -11 | 53*
O=C(Nc1ccc(C(F)(F)F)cc1)c1ccccc1Br | 4 | 14 | 5 | 55*
CCOc1ccccc1C(=O)NCC(=O)OCc1csc(CC(=O)Nc2ccc(C)cc2)n1 | -1 | -1 | -17 | 56*
CCCC(=O)Nc1ccc2c(c1)OC[C@@H](C)N(CCC(F)(F)F)C[C@@H](C)[C@@H](OC)CN(C)C2=O | . | . | . | -3
SMILES | SMARCA2 activ | ARFGAP1 inh | ASAP1 GAP inh | esBAF inh
CCC(=O)Nc1ccc2c(c1)ncn2-c1ccccc1 | 5 | 9 | 5 | 33
CC(c1nc2ccccc2[nH]1)n1c(=O)c(-c2cccs2)nc2ccccc21 (stereo not drawn) | -8 | -6 | -2 | .
Cc1ccccc1NC(=S)NNC(=O)c1ccco1 | 0 | -3 | 15 | 4
CN(C)CCCNC(=O)C[C@@H]1C=C[C@H](NS(=O)(=O)c2ccc(F)cc2)[C@H](CO)O1 | . | . | . | -2
CCOC(=O)c1sc(NC(=O)c2ccc(OC)cc2)nc1C | -1 | -18 | 2 | 47*
C=CCNC(=O)C1CCN(c2nc(C)cc(-c3ccccc3)n2)CC1 | . | . | . | 56*
Cc1cccc(C(=O)Nc2ccc3c(c2)nc(C)n3C)c1 | -1 | -3 | 4 | -56
CN(C)CC(=O)Nc1ccc2c(c1)[C@H]1C[C@@H](CC(=O)NCC3CC3)O[C@H](CO)[C@H]1O2 | . | . | . | 5
Cc1cccc(N/N=C2/COC(C)(C)CC2=O)c1 | 7.9* | 5 | 0 | 20
Cc1c(O)ccc(/C(Cc2ccc3ccccc3n2)=N\O)c1O | -2 | 2 | 12 | 45*
Cc1cc(CNC(=O)c2cccc(OC3CCN(S(=O)(=O)N(C)C)CC3)c2)on1 | 0 | -4 | -2 | 71*
COc1ccc(N=Cc2c(O)[nH]c3ccccc23)cc1 | 1 | -4 | 11 | 7
COc1ccccc1C1N(c2cc(Cl)ccc2OC)C(=O)C2CCCN21 (stereo not drawn) | -1 | 10 | -5 | -3
CCOc1ccc(NC(=O)Cc2ccccc2)cc1 | 5 | 7 | 17 | 66*
C[C@H](CO)N1C[C@H](C)[C@H](CN(C)CC2CCCCC2)Oc2ccc(NC(=O)c3ccncc3)cc2CC1=O | . | . | . | 0
O=C(C[C@H]1C=C[C@@H](NC(=O)Nc2ccccc2F)[C@@H](CO)O1)NCc1ccc(F)cc1 | . | . | . | 1
O=C(CSc1cn(Cc2ccccc2)c2ccccc12)N1CCOCC1 | 1 | 3 | 2 | 79*
CC(c1nccs1)N(C)C(=O)CCc1nnc(-c2ccc(-c3ccccc3)cc2)o1 (stereo not drawn) | -8 | -1 | -10 | .
CN(C)c1ccc(-n2cc3c(=O)n(C)c(=O)n(C)c3c2)cc1 | 6 | 4 | 13 | 71*
C[C@@H]1CN([C@H](C)CO)C(=O)c2cc(C#CCN(C)C)cnc2O[C@H]1CN(C)C | . | . | . | 4
O=C(N/N=C/c1cn(-c2ccccc2)nc1-c1ccc2c(c1)OCCO2)c1ccncc1 | 2 | 11 | -5 | 53*
O=C(NCCc1ccccc1)c1ccc(-c2cccnc2)c2ccoc12 | 1 | 6 | 5 | 44*
COc1cccc(-c2ccc3c(c2)[C@@H]2[C@@H](CCN2S(=O)(=O)c2ccccc2OC)[C@H](CO)N3C)c1 | . | . | . | -4
CC1CCN(C(=O)CSc2nc3ccccc3s2)CC1 | 7 | 10 | 1 | 33
N#C[C@@H]1[C@@H](c2ccc(/C=C/c3ccccc3)cc2)[C@@H](CO)N1C(=O)Cc1ccccn1 | . | . | . | 26
Cc1cc(C(=O)COC(=O)c2ccc(NC(=O)CC#N)cc2)c(C)n1C1CC1 | 4 | 6 | -4 | 68*
CN(C(=O)c1cc2c(s1)-c1ccccc1S(=O)(=O)C2)c1ccccc1 | 3 | -3 | -2 | 110*
C=CCc1ccc(OCC(O)COCC)c(OC)c1 (stereo not drawn) | 7 | -8 | 0 | 41*
O=C(O)c1cccc([N+](=O)[O-])c1C(=O)Nc1nc2ccccc2s1 | 2 | 9 | 10 | .
CCCC(=O)Nc1ccc2c(c1)C(=O)N(C)[C@H]1CC[C@@H](CC(=O)NCCN3CCCCC3)O[C@H]1CO2 | . | . | . | 2
